# Tests used:
# OR5K1 (Homo sapiens) = target: T1, OR5K1 (Homo sapiens) (UniProt Q8NHB7); conditions: stereoisomer not certain
# T1 sequence (whole entry): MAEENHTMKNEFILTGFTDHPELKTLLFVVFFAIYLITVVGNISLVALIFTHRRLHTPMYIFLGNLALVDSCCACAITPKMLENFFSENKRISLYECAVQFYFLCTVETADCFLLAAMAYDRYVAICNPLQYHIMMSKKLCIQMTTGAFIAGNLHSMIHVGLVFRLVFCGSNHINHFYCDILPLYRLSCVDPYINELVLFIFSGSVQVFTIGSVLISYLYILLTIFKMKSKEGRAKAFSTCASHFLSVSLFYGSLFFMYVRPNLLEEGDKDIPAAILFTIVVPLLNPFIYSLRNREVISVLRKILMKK
# Summary of the method: (§1)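 Transient luciferase assays in mammalian cell lines were common, though methods varied by source. The values come from published papers and their supplementary material, with extra details from the original authors when needed. Responsive refers to a measured signal the original authors judged statistically different from baseline, and non-responsive (inactive) to the remainder.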
# OR5M3 (Homo sapiens) = target: T2, OR5M3 (Homo sapiens) (UniProt Q8NGP4); conditions: stereoisomer not certain
# T2 sequence (whole entry): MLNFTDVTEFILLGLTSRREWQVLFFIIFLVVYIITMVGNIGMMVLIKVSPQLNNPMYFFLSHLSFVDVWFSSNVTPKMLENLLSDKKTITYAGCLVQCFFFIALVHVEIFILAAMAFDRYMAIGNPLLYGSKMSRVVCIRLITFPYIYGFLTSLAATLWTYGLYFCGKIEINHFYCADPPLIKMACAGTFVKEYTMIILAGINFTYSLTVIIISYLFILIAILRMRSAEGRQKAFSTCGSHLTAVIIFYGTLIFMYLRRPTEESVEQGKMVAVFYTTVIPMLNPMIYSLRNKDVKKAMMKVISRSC
# Summary of the method: as §1
# 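Further: active if original authors judged signal statistically different from baseline.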
Structure (SMILES),odorant receptor agonist call (OR5K1 (Homo sapiens)),odorant receptor agonist call (OR5M3 (Homo sapiens))
CC(=O)c1ccc(C)cc1,inactive,inactive
CC=CC(=O)C(C)CC (centres undefined),inactive,inactive
CC(=O)O,inactive,inactive
C=CC(=O)CCCCC,inactive,inactive
CCO,inactive,inactive
COc1ccc(C)cc1O,inactive,inactive
CCCCCCCCC1CCC(=O)O1 (centres undefined),inactive,inactive
CCCCCC=CC=O,inactive,inactive
SCc1cccs1,inactive,inactive
C=CC(=C)CCC=C(C)C,inactive,inactive
CCC(C)C=O (centres undefined),inactive,inactive
CCOC(C)OCC,inactive,inactive
CCCCCCCC1CCC(=O)O1 (centres undefined),inactive,inactive
CCCCCCCC1CCCC(=O)O1 (centres undefined),inactive,inactive
COC(=O)C=Cc1ccccc1,,inactive
CSC,inactive,inactive
CSCCCO,inactive,inactive
C=CC(=O)CC=CCC,inactive,inactive
CSSc1ccoc1C,inactive,inactive
CCCSSCCC,inactive,inactive
CCC(C)CCC(=O)[O-] (centres undefined),inactive,inactive

Structure (SMILES),odorant receptor agonist call (OR5K1 (Homo sapiens)),odorant receptor agonist call (OR5M3 (Homo sapiens))
CCCCCCCCC=CC=O,inactive,inactive
CC1=CCOC1=O,,inactive
CCOC(=O)CCSC,inactive,inactive
CCCCCC1CCC(=O)O1 (centres undefined),inactive,inactive
CCOC(=O)CCC(C)C,inactive,inactive
CCCCCCO,inactive,inactive
CC(C)=CCCC(C)=CCO,inactive,inactive
CC(=O)OCCc1ccccc1,inactive,inactive
CC1=CC(=O)C(C)O1 (centres undefined),,inactive
CCCc1ccc(O)c(OC)c1,inactive,inactive
CC(C)CC=O,inactive,inactive
CCOC(C)=O,inactive,inactive
CCCCCC(C)O (centres undefined),inactive,inactive
CC1(C)OC=CC1=O,,inactive
CCCCCCCC(C)=O,inactive,inactive
CCCC=CC=O,inactive,inactive
CCCCC(=O)OCC,inactive,inactive
OCCc1ccccc1,inactive,inactive
CCCCCCCCCO,,inactive
C=C(C)c1ccc(C)cc1,inactive,inactive
CC(=O)OCCC(C)C,inactive,inactive

# Source: the M2OR odorant receptor database
